Our source for the selectivity ratio, IC50 and CC50 values is ChEMBL document CHEMBL4145651, “Kleinhospitine E and Cycloartane Triterpenoids from Kleinhovia hospita” (J Nat Prod, 2018).

Series [1] is described as follows: Selectivity index, ratio of CC50 for human MT4 cells to IC50 for HIV1 NL4-3 infected in human MT4 cells. Particulars: read-out: Ratio CC50/IC50; call rule not given here. Format: toxicity, cell-based. The essentials:
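Selectivity index computed as CC50 (MT4 CytoTox-Glo, 3 days) divided by anti-HIV IC50 (NL4-3 Nanoluc-sec luciferase in MT4, day 3); SI below 5 regarded as no selective activity.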

For another series, the system named is A549. The experiment in a line: Antiproliferative activity against human A549 cells after 72 hrs by SRB assay. Particulars: A549, 72 h. Format: functional, cell-based. For orientation: Sulforhodamine B stains cellular protein and so reports cell mass.
Another series relates to KB. The experiment in a line: Antiproliferative activity against human KB cells after 72 hrs by SRB assay. It counts as functional, cell-based.
Another series deals with MDA-MB-231. The experiment in a line: Antiproliferative activity against human MDA-MB-231 cells after 72 hrs by SRB assay. It counts as functional, cell-based. Particulars: MDA-MB-231, 72 h.
In a further series the test system is MCF7. The experiment in a line: Antiproliferative activity against human MCF7 cells after 72 hrs by SRB assay. It counts as functional, cell-based. Particulars: MCF7, 72 h.
A short description of series [2]: Antiproliferative activity against human KBVIN cells after 72 hrs by SRB assay. It counts as functional, cell-based.
For series [3], the system named is Human immunodeficiency virus 1. The series can be described thus: Antiviral activity against HIV1 NL4-3 infected in human MT4 cells assessed as inhibition of viral replication after 3 days by luciferase reporter gene assay. It counts as functional, organism-based. The essentials: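 MT4 cells (1 × 10^5 cells/mL) infected with HIV-1 NL4-3 Nanoluc-sec reporter virus at 50 TCID50/well alongside a range of compound concentrations (multicycle replication). Supernatants harvested on day 3 post-infection and read for secreted luciferase (Nano-Glo).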
(In a reporter assay the amount or activity of a reporter protein is the signal.)

The nature of series [4]: Cytotoxicity against human MT4 cells assessed as reduction in cell viability after 3 days by cytoTox-Glo reagent based assay.
[5] abbreviates: Human immunodeficiency virus 1, NL4-3, MT4, 72 h, read-out: IC50.

Some results are limits rather than exact numbers.

The IC50 is the concentration needed to halve the response being measured. In the case of `CO[C@H]1O[C@@]2(C=C(C)C(=O)O2)C[C@@H]1[C@H]1CC[C@@]2(C)[C@@H]3CC[C@H]4C(C)(C)C(=O)C=C[C@@]45C[C@@]35CC[C@]12C`, the selectivity ratio in series [1] is less than 5. Moreover, the half-maximal inhibitory concentration (IC50) with A549 was greater than 10 µM; in the series with KB, greater than 10 µM; in the series on MDA-MB-231, greater than 10 µM; in the series with MCF7, greater than 10 µM; in series [2], greater than 10 µM; in series [3] (mt4) it was “Not Active”.

For the compound `CC(=O)O[C@H]1C(=O)[C@@]2(C)[C@H]([C@H](OC(=O)c3ccccc3)[C@]3(O)C[C@H](OC(=O)[C@H](O)[C@@H](NC(=O)c4ccccc4)c4ccccc4)C(C)=C1C3(C)C)[C@]1(OC(C)=O)CO[C@@H]1C[C@@H]2O` [PACLITAXEL], the IC50 stood at 0.0063 µM in the series with A549, 0.0081 µM in the series with MDA-MB-231, 0.0112 µM in the series with MCF7 and 2.79 µM in series [2].

For `CC(C)=CC(=O)CC(C(=O)O)[C@H]1CC[C@@]2(C)[C@@H]3CC[C@H]4C(C)(C)C(=O)C=C[C@@]45C[C@@]35CC[C@]12C` (some centres undefined), the IC50 (in the series on A549; in the series with KB; in the series with MDA-MB-231; in the series on MCF7; in series [2]) was greater than 10 µM each time.

For `CC1(C)CC[C@]2(C)CC=C3[C@]4(C)CC[C@H]5C(C)(C)C(=O)CC[C@]5(C)[C@H]4CC[C@@]3(C)[C@@H]2C1` [TARAXERONE], the half-inhibitory concentration (IC50) (in the series on A549; in the series on KB; in the series on MDA-MB-231; in the series on MCF7; in series [2]) was greater than 10 µM each time.

Take `CC(C)=CC(=O)C[C@@H](C)[C@H]1CC[C@@]2(C)[C@@H]3CC[C@H]4C(C)(C)C(=O)C=C[C@]45C[C@]35CC[C@]12C`: the selectivity ratio in series [1] was less than 5. Besides, the half-maximal inhibitory concentration (IC50) with A549 was greater than 10 µM; in the series with KB, greater than 10 µM; in the series on MDA-MB-231, greater than 10 µM; with MCF7 it was greater than 10 µM; in series [2], 8.4 µM; in series [3] (mt4) it was “Not Active”.

`CO[C@@H]1O[C@@]2(C=C(C)C(=O)O2)C[C@@H]1[C@H]1CC[C@@]2(C)[C@@H]3CC[C@H]4C(C)(C)C(=O)C=C[C@@]45C[C@@]35CC[C@]12C`: the selectivity ratio in series [1] was less than 5. Moreover, the IC50 in the series on A549 was 9.1 µM; with KB, greater than 10 µM; in the series on MDA-MB-231, greater than 10 µM; with MCF7, greater than 10 µM; in series [2] it was 5.7 µM; in series [3] (mt4) it was “Not Active”.

As to `CC(=O)/C=C1/C=C([C@H]2CC[C@@]3(C)[C@@H]4CC[C@H]5C(C)(C)C(=O)C=C[C@@]56C[C@@]46CC[C@]23C)C(=O)N1`, in series [1], the selectivity ratio was less than 5. Moreover, the IC50 in the series on A549 is 9.4 µM; with KB, 8 µM; in the series with MDA-MB-231, 10 µM; with MCF7 it was greater than 10 µM; in series [2] it was 6.9 µM; in series [3] (mt4) it was “Not Active”.

In the case of `CC(C)=CC(=O)C[C@@H](C)[C@H]1CC[C@@]2(C)[C@@H]3CC[C@H]4C(C)(C)C(=O)C=C[C@@]45C[C@@]35CC[C@]12C`, the half-maximal inhibitory concentration (IC50) (in the series on A549; in the series with KB; with MDA-MB-231; in the series on MCF7; in series [2]) was greater than 10 µM each time.

In general, CC50 refers to the concentration giving 50% cytotoxicity. As for `CC1=C[C@@]2(C[C@H]([C@H]3CC[C@@]4(C)[C@@H]5CC[C@H]6C(C)(C)C(=O)C=C[C@]67C[C@]57CC[C@]34C)CO2)OC1=O`, the selectivity ratio in series [1] amounted to 5.8. The IC50 in the series with A549 was greater than 10 µM; in the series on KB it was greater than 10 µM; in the series on MDA-MB-231 it was greater than 10 µM; with MCF7, greater than 10 µM; in series [2], greater than 10 µM; in series [3] (setting [5]), 0.8 µM. In addition, the half-maximal cytotoxic concentration (CC50) at 72 h in series [4] is 4.6 µM.

Consider `Cc1cn([C@H]2C[C@H](N=[N+]=[N-])[C@@H](CO)O2)c(=O)[nH]c1=O` [ZIDOVUDINE], for which the cytotoxic concentration (CC50) at 72 h in series [4] was greater than 3.74 µM.

Regarding `CC1=C[C@@]2(C[C@H]([C@H]3CC[C@@]4(C)[C@@H]5CC[C@H]6C(C)(C)C(=O)C=C[C@@]67C[C@@]57CC[C@]34C)CO2)OC1=O`, the IC50 is 8.2 µM with A549; greater than 10 µM in the series with KB; greater than 10 µM in the series with MDA-MB-231; greater than 10 µM in the series with MCF7; greater than 10 µM in series [2].

Take `CO[C@H]1O[C@]2(C=C(C)C(=O)O2)C[C@@H]1[C@H]1CC[C@@]2(C)[C@@H]3CC[C@H]4C(C)(C)C(=O)C=C[C@@]45C[C@@]35CC[C@]12C`: the concentration for half-maximal inhibition (IC50) was 8.9 µM with A549; greater than 10 µM with KB; greater than 10 µM in the series with MDA-MB-231; 10 µM with MCF7; 6.1 µM in series [2].

For `CO[C@H]1O[C@]2(C=C(C)C(=O)O2)C[C@@H]1[C@H]1CC[C@@]2(C)[C@@H]3CC[C@H]4C(C)(C)C(=O)C=C[C@]45C[C@]35CC[C@]12C`, the selectivity ratio in series [1] turned out to be 5.3. Further, the IC50 in the series on A549 is greater than 10 µM; in the series on KB it was greater than 10 µM; in the series on MDA-MB-231, greater than 10 µM; in the series with MCF7, greater than 10 µM; in series [2], greater than 10 µM; in series [3] (setting [5]), 2.4 µM. The CC50 at 72 h in series [4] came to 12.6 µM.
